According to ChEMBL document CHEMBL3739391, “Development of a potent and selective cell penetrant Legumain inhibitor” (Bioorg Med Chem Lett, 2015):
Calls of active or inactive are those of the source. No cut-off for these calls is given here.

Experiments:
[1] = target: T1, Legumain (Homo sapiens) (UniProt Q99538); experiment: Inhibition of legumain in human MCF7 cells using Z-Ala-Ala-Asn-MCA substrate at 30 uM incubated for 24 hrs by microplate reader analysis; format: cell-based
T1 sequence (whole entry): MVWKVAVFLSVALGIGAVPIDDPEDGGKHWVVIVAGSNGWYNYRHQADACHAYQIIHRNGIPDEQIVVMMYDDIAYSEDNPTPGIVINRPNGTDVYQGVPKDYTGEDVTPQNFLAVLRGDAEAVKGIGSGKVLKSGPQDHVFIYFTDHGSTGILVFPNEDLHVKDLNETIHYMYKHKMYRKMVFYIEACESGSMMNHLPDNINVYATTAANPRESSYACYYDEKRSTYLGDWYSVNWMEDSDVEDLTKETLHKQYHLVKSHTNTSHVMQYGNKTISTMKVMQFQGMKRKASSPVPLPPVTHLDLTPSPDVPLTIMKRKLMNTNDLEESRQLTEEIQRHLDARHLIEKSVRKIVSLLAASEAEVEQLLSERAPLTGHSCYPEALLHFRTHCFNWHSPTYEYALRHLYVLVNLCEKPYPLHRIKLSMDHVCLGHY
In short: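 MCF7 cells incubated with compound at 37 °C for 24 h. Media then removed, cells washed with assay buffer and lysed. Intracellular legumain activity read in the lysate with fluorogenic substrate. Run in triplicate.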

[2] = target: T2, Legumain (Homo sapiens, UniProt Q99538); experiment: Inhibition of recombinant human legumain using Z-Ala-Ala-Asn-MCA substrate measured every 2 mins for 60 mins by microplate reader analysis
T2 sequence (Q99538 whole entry): T1 sequence (whole entry)

[3] = Cytotoxicity against human DU145 cells assessed as cell viability at 30 uM incubated for 96 hrs by MTT assay; format: functional; conditions: DU-145, 96 h, read-out: Activity
In short: (§1)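 MTT viability read-out after 96 h exposure. Compared with DMSO vehicle control. n = 6.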

[4] = Cytotoxicity against human MCF10A cells assessed as cell death at 150 uM incubated for 96 hrs by MTT assay; format: functional; conditions: MCF-10A
[5] = system: MCF7; experiment: Cytotoxicity against human MCF7 cells assessed as cell death at 30 uM incubated for 96 hrs by MTT assay; format: functional; conditions: MCF7, 96 h
In short: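 MCF7 breast cancer cells were exposed to compound for 96 h, with DMSO vehicle as the control. Viability was read by MTT assay, n = 6.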

[6] = target: T3, Ubiquitin carboxyl-terminal hydrolase 17 (Homo sapiens, UniProt Q6R6M4); experiment: Inhibition of USP17 in human HEK293T cells using fluorogenic substrate ub-rhodamine110 preincubated for 30 mins followed by substrate addition measured every 4 mins for 1 hr by microplate reader analysis; format: cell-based, HEK-293T
T3 sequence (Q6R6M4 whole entry): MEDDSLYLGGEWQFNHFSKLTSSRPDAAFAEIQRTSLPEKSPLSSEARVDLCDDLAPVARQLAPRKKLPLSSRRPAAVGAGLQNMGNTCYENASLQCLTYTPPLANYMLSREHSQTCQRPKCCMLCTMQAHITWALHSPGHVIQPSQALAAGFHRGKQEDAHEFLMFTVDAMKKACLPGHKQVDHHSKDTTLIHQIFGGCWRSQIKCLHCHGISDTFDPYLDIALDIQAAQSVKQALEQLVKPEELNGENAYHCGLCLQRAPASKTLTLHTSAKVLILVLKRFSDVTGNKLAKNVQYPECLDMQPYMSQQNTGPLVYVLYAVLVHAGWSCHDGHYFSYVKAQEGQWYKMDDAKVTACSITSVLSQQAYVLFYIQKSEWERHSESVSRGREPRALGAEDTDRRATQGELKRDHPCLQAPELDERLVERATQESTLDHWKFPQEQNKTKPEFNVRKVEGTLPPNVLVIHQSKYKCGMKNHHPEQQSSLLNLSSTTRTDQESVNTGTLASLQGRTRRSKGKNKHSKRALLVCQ

[7] = target: Cathepsin S (Homo sapiens, UniProt P25774); experiment: Inhibition of recombinant cathepsin S (unknown origin) using ZVVR-AMC fluorogenic substrate
Cathepsin S, sequence (P25774 whole entry): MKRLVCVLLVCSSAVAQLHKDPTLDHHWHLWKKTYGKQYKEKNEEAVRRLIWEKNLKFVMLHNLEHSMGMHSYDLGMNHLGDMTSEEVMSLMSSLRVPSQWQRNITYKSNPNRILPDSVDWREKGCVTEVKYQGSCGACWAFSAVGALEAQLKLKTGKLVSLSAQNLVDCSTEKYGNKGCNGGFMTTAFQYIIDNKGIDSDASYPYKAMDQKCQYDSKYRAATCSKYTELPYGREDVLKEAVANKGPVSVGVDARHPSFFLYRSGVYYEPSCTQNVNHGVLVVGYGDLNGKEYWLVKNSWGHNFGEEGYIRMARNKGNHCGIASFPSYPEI

[8] = system: MCF7; experiment: Antimetastatic activity in human MCF7 cells assessed as inhibition of colony formation efficiency at 5 uM after 2 weeks by soft agar anchorage-independent growth assay; format: functional; conditions: MCF7, 336 h
In short: (§2)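 Soft agar anchorage-independent colony formation in MCF7 and PC3 cells over 2 weeks. Compound and media refreshed every 4 days. Colonies quantified relative to DMSO vehicle-treated cells. n = 5.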

[9] = Cytotoxicity against human PC3 cells assessed as cell viability at 30 uM incubated for 96 hrs by MTT assay; format: functional; conditions: PC-3, 96 h, read-out: Activity; in short: as §1
[10] = system: T47D; experiment: Cytotoxicity against human T47D cells assessed as cell viability at 30 uM incubated for 96 hrs by MTT assay; format: functional; conditions: read-out: Activity; in short: as §1
[11] = Antimetastatic activity in human PC3 cells assessed as inhibition of colony formation efficiency at 2.5 uM after 2 weeks by soft agar anchorage-independent growth assay; format: functional; conditions: PC-3, 336 h; in short: as §2
[12] = target: Caspase-8 (Homo sapiens, UniProt Q14790); experiment: Inhibition of recombinant caspase 8 (unknown origin) using IETD-AFC fluorogenic substrate
Caspase-8, sequence (Q14790 217-374 limits assumed): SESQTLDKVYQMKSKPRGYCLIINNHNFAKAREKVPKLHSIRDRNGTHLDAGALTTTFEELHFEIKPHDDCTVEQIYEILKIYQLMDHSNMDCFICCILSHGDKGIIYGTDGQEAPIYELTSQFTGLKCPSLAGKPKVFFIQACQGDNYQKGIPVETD
Caspase-8, sequence (Q14790 385-479 limits assumed): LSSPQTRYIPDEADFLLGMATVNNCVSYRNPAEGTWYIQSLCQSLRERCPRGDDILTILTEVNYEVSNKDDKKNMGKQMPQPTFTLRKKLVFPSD

[13] = target: T4, Caspase-3 (Homo sapiens, UniProt P42574); experiment: Inhibition of recombinant caspase 3 (unknown origin) using DEVD-AFC fluorogenic substrate
T4 sequence (P42574 whole entry): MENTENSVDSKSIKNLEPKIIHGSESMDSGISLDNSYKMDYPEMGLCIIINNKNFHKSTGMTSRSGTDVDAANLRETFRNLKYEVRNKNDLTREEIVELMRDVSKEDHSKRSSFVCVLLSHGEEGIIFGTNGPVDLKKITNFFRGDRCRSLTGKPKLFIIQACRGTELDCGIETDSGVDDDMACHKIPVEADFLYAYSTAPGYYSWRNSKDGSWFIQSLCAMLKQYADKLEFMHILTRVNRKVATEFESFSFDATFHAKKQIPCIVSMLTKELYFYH

[14] = target: T1, Legumain (Homo sapiens); experiment: Inhibition of legumain in human MCF7 cells using Z-Ala-Ala-Asn-MCA substrate at 30 uM incubated for 48 hrs by microplate reader analysis; format: cell-based
[15] = target: Cathepsin B (Homo sapiens, UniProt P07858); experiment: Inhibition of recombinant cathepsin B (unknown origin) using Z-Leu-Arg-AMC fluorogenic substrate

Row | SMILES | inhibition [1] [%] | IC50 [2] [nM] | also measured
1 | N#C[C@H](CC(N)=O)NC(=O)[C@@H]1CCCN1S(=O)(=O)c1ccc(F)cc1 | 0 | 269 | –
2 | CCc1ccc(-c2ccc(S(=O)(=O)N3CCC[C@H]3C(=O)N[C@H](C#N)CC(N)=O)cc2)cc1 | 42 | 71 | –
3 | N#C[C@H](CC(N)=O)NC(=O)[C@@H]1CCCN1S(=O)(=O)c1ccc(-c2ccc(Cl)cc2)cc1 | 64 | 45 | –
4 | CC(C)c1ccc(-c2ccc(S(=O)(=O)N3CCC[C@H]3C(=O)N[C@H](C#N)CC(N)=O)cc2)cc1 | 75 | 5 | –
5 | N#C[C@H](CC(N)=O)NC(=O)[C@@H]1CCCN1S(=O)(=O)c1ccc(-c2ccc(F)cc2)cc1 | 40 | 33 | –
6 | COc1ccc(S(=O)(=O)N2CCC[C@H]2C(=O)N[C@H](C#N)CC(N)=O)cc1 | – | > 10000 | –
7 | CC(C)(C)c1ccc(-c2ccc(S(=O)(=O)N3CCC[C@H]3C(=O)N[C@H](C#N)CC(N)=O)cc2)cc1 | 90 | 71 | viability at 30 µM [3]: > 50%; mortality at 150 µM [4]: 0%; mortality at 30 µM [5]: 81%; IC50 [6]: > 50000 nM; IC50 [7]: > 50000 nM; inhibition at 5 µM [8]: 50%; viability at 30 µM [9]: > 50%; viability at 30 µM [10]: > 50%; inhibition at 2.5 µM [11]: 50%; IC50 [12]: > 50000 nM; IC50 [13]: > 50000 nM; inhibition [14]: Active; IC50 [15]: > 50000 nM
8 | N#Cc1ccc(-c2ccc(S(=O)(=O)N3CCC[C@H]3C(=O)N[C@H](C#N)CC(N)=O)cc2)cc1 | 0 | 33 | –
9 | N#C[C@H](CC(N)=O)NC(=O)[C@@H]1CCCN1S(=O)(=O)c1ccc(-c2cccc(F)c2)cc1 | 42 | 47 | –
10 | N#C[C@H](CC(N)=O)NC(=O)[C@@H]1CCCN1S(=O)(=O)c1ccc(-c2ccccc2)cc1 | 47 | 12 | mortality at 150 µM [4]: 0%; mortality at 30 µM [5]: 45%; IC50 [6]: > 50000 nM; IC50 [7]: > 50000 nM; IC50 [12]: > 50000 nM; IC50 [13]: > 50000 nM; IC50 [15]: > 50000 nM
11 | N#C[C@H](CC(N)=O)NC(=O)[C@@H]1CCCN1S(=O)(=O)c1ccc(Br)cc1 | 0 | 282 | –
12 | COc1ccc(-c2ccc(S(=O)(=O)N3CCC[C@H]3C(=O)N[C@H](C#N)CC(N)=O)cc2)cc1 | 90 | 6 | mortality at 150 µM [4]: 0%; mortality at 30 µM [5]: 58%; IC50 [6]: > 50000 nM; IC50 [7]: > 50000 nM; IC50 [12]: > 50000 nM; IC50 [13]: > 50000 nM; IC50 [15]: > 50000 nM

Further lines, with some results ahead:

Row | inhibition [1] [%] | IC50 [2] [nM] | SMILES | also measured
13 | 0 | 593 | N#C[C@H](CC(N)=O)NC(=O)[C@@H]1CCCN1S(=O)(=O)c1ccc(Cl)cc1Cl | –
14 | 0 | 332 | N#C[C@H](CC(N)=O)NC(=O)[C@@H]1CCCN1S(=O)(=O)c1ccc(C(F)(F)F)cc1 | –
15 | 52 | 121 | N#C[C@H](CC(N)=O)NC(=O)[C@@H]1CCCN1S(=O)(=O)c1ccc(-c2ccc(C(F)(F)F)cc2)cc1 | –
16 | 49 | 49 | N#C[C@H](CC(N)=O)NC(=O)[C@@H]1CCCN1S(=O)(=O)c1ccc(-c2ccc3c(c2)OCO3)cc1 | –
17 | 29 | 35 | N#C[C@H](CC(N)=O)NC(=O)[C@@H]1CCCN1S(=O)(=O)c1ccc(-c2ccccc2Cl)cc1 | –
18 | 90 | 73 | CCOc1ccc(-c2ccc(S(=O)(=O)N3CCC[C@H]3C(=O)N[C@H](C#N)CC(N)=O)cc2)cc1 | –
19 | 0 | 73 | N#C[C@H](CC(N)=O)NC(=O)[C@@H]1CCCN1S(=O)(=O)c1ccc(Cl)cc1 | –
20 | 0 | 32 | Cc1ccc(-c2ccc(S(=O)(=O)N3CCC[C@H]3C(=O)N[C@H](C#N)CC(N)=O)cc2)cc1 | –
21 | 49 | 969 | CC(C)Oc1ccc(-c2ccc(S(=O)(=O)N3CCC[C@H]3C(=O)N[C@H](C#N)CC(N)=O)cc2)cc1 | –
